Measured values taken from ChEMBL document CHEMBL1155323, “Synthesis, characterization and antibacterial activity of 2-[1-(5-chloro-2-methoxy-phenyl)-5-methyl-1H-pyrazol-4-yl]-5-(substituted-phenyl)-[1,3,4]oxadiazoles” (Eur J Med Chem, 2009).
≈ marks a conversion by molar mass, not a printed value.

Legend:
Bacillus subtilis [1] = test: Antibacterial activity against Bacillus subtilis ATCC 6633 at 100 ug/ml after 24 hrs by agar cup plate method; format: functional; details: ATCC 6633, 24 h, read-out: IZ
Procedure, shortened: (§1)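 Agar well (bore) diffusion on inoculated nutrient agar with recultured organisms. Test samples prepared in 20% water in DMSO at 100 µg/mL and placed in bores. Plates incubated at 37 °C for 24 h, then the inhibition zone around each bore measured. Controls: inoculum only, and DMSO only.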

Escherichia coli [2] = test: Antibacterial activity against Escherichia coli ATCC 8739 after 24 hrs by microtitration method; format: functional; details: ATCC 8739, 24 h
Procedure, shortened: (§2)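 Strains grown in Luria broth (1% tryptone, 0.5% yeast extract, 0.5% NaCl), pH 7.2, at 37 °C for 24 h. Mid-log cells read at 540 nm and diluted to OD 0.004 (5×10^5 CFU/mL), then dispensed into microplate wells. Graded concentrations (0.2–500 µg/mL) in 20% water in DMSO added; incubated 37 °C, 24 h.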

Klebsiella pneumoniae [3] = test: Antibacterial activity against Klebsiella pneumoniae ATCC 11298 after 24 hrs by microtitration method; format: functional; details: ATCC 11298, 24 h; procedure, shortened: as §2
[4] = Octanol-water partition coefficient, log P by shake flask method; format: physicochemical
Bacillus subtilis [5] = test: Antibacterial activity against Bacillus subtilis ATCC 6633 after 24 hrs by microtitration method; format: functional; details: ATCC 6633, 24 h; procedure, shortened: as §2
Staphylococcus aureus [6] = test: Antibacterial activity against Staphylococcus aureus ATCC 6538P after 24 hrs by microtitration method; format: functional; procedure, shortened: as §2
Klebsiella pneumoniae [7] = test: Antibacterial activity against Klebsiella pneumoniae ATCC 11298 at 100 ug/ml after 24 hrs by agar cup plate method; format: functional; details: ATCC 11298, 24 h, read-out: IZ; procedure, shortened: as §1
Escherichia coli [8] = test: Antibacterial activity against Escherichia coli ATCC 8739 at 100 ug/ml after 24 hrs by agar cup plate method; format: functional; details: ATCC 8739, 24 h, read-out: IZ; procedure, shortened: as §1
Staphylococcus aureus [9] = test: Antibacterial activity against Staphylococcus aureus ATCC 6538P at 100 ug/ml after 24 hrs by agar cup plate method; format: functional; details: read-out: IZ; procedure, shortened: as §1

`COc1ccc(Cl)cc1-n1ncc(-c2nnc(-c3ccc(Cl)cc3)o2)c1C` showed a zone of inhibition at 100 µg/mL (Bacillus subtilis [1]) of 15 mm, an MIC (Escherichia coli [2]) of 40 µg/mL (≈ 99.7 µM) and an MIC (Klebsiella pneumoniae [3]) of 41 µg/mL (≈ 102 µM). The logP [4] was 4.51, the MIC (Bacillus subtilis [5]) was 39.6 µg/mL (≈ 98.7 µM) and the MIC (Staphylococcus aureus [6]) was 30.6 µg/mL (≈ 76.3 µM). It also gave a zone of inhibition at 100 µg/mL (Klebsiella pneumoniae [7]) of 13 mm, a zone of inhibition at 100 µg/mL (Escherichia coli [8]) of 14 mm and a zone of inhibition at 100 µg/mL (Staphylococcus aureus [9]) of 18 mm.
For `COc1ccc(Cl)cc1-n1ncc(-c2nnc(-c3ccc(F)cc3)o2)c1C`, the zone of inhibition at 100 µg/mL (Bacillus subtilis [1]) was 25 mm, the MIC (Escherichia coli [2]) was 29.6 µg/mL (≈ 76.9 µM) and the MIC (Klebsiella pneumoniae [3]) was 30 µg/mL (≈ 78 µM). The logP [4] was 4.26, the MIC (Bacillus subtilis [5]) was 22.4 µg/mL (≈ 58.2 µM) and the MIC (Staphylococcus aureus [6]) was 29.8 µg/mL (≈ 77.4 µM). For the same molecule, the zone of inhibition at 100 µg/mL (Klebsiella pneumoniae [7]) was 19 mm, the zone of inhibition at 100 µg/mL (Escherichia coli [8]) was 21 mm and the zone of inhibition at 100 µg/mL (Staphylococcus aureus [9]) was 20 mm.
For `COc1ccc(Cl)cc1-n1ncc(-c2nnc(-c3ccc(Cl)c(Cl)c3)o2)c1C`, the zone of inhibition at 100 µg/mL (Bacillus subtilis [1]) was 19 mm, the MIC (Escherichia coli [2]) was 21.5 µg/mL (≈ 49.3 µM) and the MIC (Klebsiella pneumoniae [3]) was 39.6 µg/mL (≈ 90.9 µM). For the same molecule, the logP [4] was 5.57, the MIC (Bacillus subtilis [5]) was 30 µg/mL (≈ 68.9 µM) and the MIC (Staphylococcus aureus [6]) was 29.8 µg/mL (≈ 68.4 µM). It also gave a zone of inhibition at 100 µg/mL (Klebsiella pneumoniae [7]) of 15 mm, a zone of inhibition at 100 µg/mL (Escherichia coli [8]) of 27 mm and a zone of inhibition at 100 µg/mL (Staphylococcus aureus [9]) of 20 mm.
`COc1ccc(Cl)cc1-n1ncc(-c2nnc(-c3ccc(C)c([N+](=O)[O-])c3)o2)c1C` gave a zone of inhibition at 100 µg/mL (Bacillus subtilis [1]) of 15 mm, an MIC (Escherichia coli [2]) of 30.8 µg/mL (≈ 72.3 µM) and an MIC (Klebsiella pneumoniae [3]) of 42 µg/mL (≈ 98.6 µM). The logP [4] was 6.42, the MIC (Bacillus subtilis [5]) was 39.6 µg/mL (≈ 93 µM) and the MIC (Staphylococcus aureus [6]) was 40.6 µg/mL (≈ 95.3 µM). For the same molecule, the zone of inhibition at 100 µg/mL (Klebsiella pneumoniae [7]) was 12 mm, the zone of inhibition at 100 µg/mL (Escherichia coli [8]) was 17 mm and the zone of inhibition at 100 µg/mL (Staphylococcus aureus [9]) was 14 mm.
For `COc1ccc(Cl)cc1-n1ncc(-c2nnc(-c3ccc(Br)c(C)c3)o2)c1C`, the zone of inhibition at 100 µg/mL (Bacillus subtilis [1]) was 15 mm, the MIC (Escherichia coli [2]) was 30.8 µg/mL (≈ 67 µM) and the MIC (Klebsiella pneumoniae [3]) was 40 µg/mL (≈ 87 µM). For the same molecule, the logP [4] was 5.2, the MIC (Bacillus subtilis [5]) was 39.8 µg/mL (≈ 86.6 µM) and the MIC (Staphylococcus aureus [6]) was 39.8 µg/mL (≈ 86.6 µM). It also gave a zone of inhibition at 100 µg/mL (Klebsiella pneumoniae [7]) of 14 mm, a zone of inhibition at 100 µg/mL (Escherichia coli [8]) of 17 mm and a zone of inhibition at 100 µg/mL (Staphylococcus aureus [9]) of 15 mm.
`COc1ccc(Cl)cc1-n1ncc(-c2nnc(-c3cc(Cl)cc(Cl)c3)o2)c1C` gave a zone of inhibition at 100 µg/mL (Bacillus subtilis [1]) of 15 mm, an MIC (Escherichia coli [2]) of 22.4 µg/mL (≈ 51.4 µM) and an MIC (Klebsiella pneumoniae [3]) of 29.6 µg/mL (≈ 67.9 µM). For the same molecule, the logP [4] was 5.61, the MIC (Bacillus subtilis [5]) was 31.8 µg/mL (≈ 73 µM) and the MIC (Staphylococcus aureus [6]) was 41 µg/mL (≈ 94.1 µM). It also gave a zone of inhibition at 100 µg/mL (Klebsiella pneumoniae [7]) of 21 mm, a zone of inhibition at 100 µg/mL (Escherichia coli [8]) of 25 mm and a zone of inhibition at 100 µg/mL (Staphylococcus aureus [9]) of 13 mm.
Molecule `COc1ccc(Cl)cc1-n1ncc(-c2nnc(-c3ccc(Br)cc3)o2)c1C` has a zone of inhibition at 100 µg/mL (Bacillus subtilis [1]) of 14 mm, an MIC (Escherichia coli [2]) of 39.8 µg/mL (≈ 89.3 µM) and an MIC (Klebsiella pneumoniae [3]) of 41.6 µg/mL (≈ 93.3 µM). It also gave a logP [4] of 4.88, an MIC (Bacillus subtilis [5]) of 40.6 µg/mL (≈ 91.1 µM) and an MIC (Staphylococcus aureus [6]) of 30 µg/mL (≈ 67.3 µM). For the same molecule, the zone of inhibition at 100 µg/mL (Klebsiella pneumoniae [7]) was 13 mm, the zone of inhibition at 100 µg/mL (Escherichia coli [8]) was 15 mm and the zone of inhibition at 100 µg/mL (Staphylococcus aureus [9]) was 19 mm.
Work on `COc1ccc(Cl)cc1-n1ncc(-c2nnc(-c3ccccc3)o2)c1C` yielded a zone of inhibition at 100 µg/mL (Bacillus subtilis [1]) of 20 mm, an MIC (Escherichia coli [2]) of 40.6 µg/mL (≈ 111 µM) and an MIC (Klebsiella pneumoniae [3]) of 40.6 µg/mL (≈ 111 µM). The logP [4] was 4.32, the MIC (Bacillus subtilis [5]) was 29.8 µg/mL (≈ 81.2 µM) and the MIC (Staphylococcus aureus [6]) was 39.8 µg/mL (≈ 109 µM). The zone of inhibition at 100 µg/mL (Klebsiella pneumoniae [7]) was 14 mm, the zone of inhibition at 100 µg/mL (Escherichia coli [8]) was 14 mm and the zone of inhibition at 100 µg/mL (Staphylococcus aureus [9]) was 15 mm.
Work on `COc1ccc(Cl)cc1-n1ncc(-c2nnc(-c3cccc(F)c3)o2)c1C` yielded a zone of inhibition at 100 µg/mL (Bacillus subtilis [1]) of 19 mm, an MIC (Escherichia coli [2]) of 30.6 µg/mL (≈ 79.5 µM) and an MIC (Klebsiella pneumoniae [3]) of 29.8 µg/mL (≈ 77.4 µM). The logP [4] was 4.28, the MIC (Bacillus subtilis [5]) was 30 µg/mL (≈ 78 µM) and the MIC (Staphylococcus aureus [6]) was 21.5 µg/mL (≈ 55.9 µM). The zone of inhibition at 100 µg/mL (Klebsiella pneumoniae [7]) was 20 mm, the zone of inhibition at 100 µg/mL (Escherichia coli [8]) was 18 mm and the zone of inhibition at 100 µg/mL (Staphylococcus aureus [9]) was 27 mm.
`COc1ccc(Cl)cc1-n1ncc(-c2nnc(-c3ccc(C)c(Br)c3)o2)c1C` gave a zone of inhibition at 100 µg/mL (Bacillus subtilis [1]) of 15 mm, an MIC (Escherichia coli [2]) of 40.6 µg/mL (≈ 88.3 µM) and an MIC (Klebsiella pneumoniae [3]) of 39 µg/mL (≈ 84.8 µM). It also gave a logP [4] of 5.19, an MIC (Bacillus subtilis [5]) of 39.6 µg/mL (≈ 86.1 µM) and an MIC (Staphylococcus aureus [6]) of 29.8 µg/mL (≈ 64.8 µM). For the same molecule, the zone of inhibition at 100 µg/mL (Klebsiella pneumoniae [7]) was 15 mm, the zone of inhibition at 100 µg/mL (Escherichia coli [8]) was 14 mm and the zone of inhibition at 100 µg/mL (Staphylococcus aureus [9]) was 20 mm.
`CC1(C)S[C@@H]2[C@H](NC(=O)[C@H](N)c3ccccc3)C(=O)N2[C@H]1C(=O)O` [AMPICILLIN] showed a zone of inhibition at 100 µg/mL (Bacillus subtilis [1]) of 32 mm, an MIC (Escherichia coli [2]) of 3.88 µg/mL (≈ 11.1 µM) and an MIC (Klebsiella pneumoniae [3]) of 4 µg/mL (≈ 11.4 µM). It also gave an MIC (Bacillus subtilis [5]) of 3.28 µg/mL (≈ 9.39 µM), an MIC (Staphylococcus aureus [6]) of 3.36 µg/mL (≈ 9.62 µM) and a zone of inhibition at 100 µg/mL (Klebsiella pneumoniae [7]) of 30 mm. For the same molecule, the zone of inhibition at 100 µg/mL (Escherichia coli [8]) was 30 mm and the zone of inhibition at 100 µg/mL (Staphylococcus aureus [9]) was 31 mm.
